Experimental data published in ChEMBL document CHEMBL3414472, “Synthesis, SAR, and series evolution of novel oxadiazole-containing 5-lipoxygenase activating protein inhibitors: discovery of 2-[4-(3-{(r)-1-[4-(2-amino-pyrimidin-5-yl)-phenyl]-1-cyclopropyl-ethyl}-[1,2,4]oxadiazol-5-yl)-pyrazol-1-yl]-N,N-dimethyl-acetamide (BI 665915)” (J Med Chem, 2015).
In brackets after ≈: the same amount, converted by molar mass.

How the values were obtained:
[1] = biological target: T1, Arachidonate 5-lipoxygenase-activating protein (Mus musculus, UniProt P30355); experiment: Inhibition of FLAP in calcimycin-stimulated mouse whole blood assessed as inhibition of LTB4 synthesis preincubated for 15 mins followed by calcimycin stimulation measured after 30 mins
T1 sequence (P30355 whole entry): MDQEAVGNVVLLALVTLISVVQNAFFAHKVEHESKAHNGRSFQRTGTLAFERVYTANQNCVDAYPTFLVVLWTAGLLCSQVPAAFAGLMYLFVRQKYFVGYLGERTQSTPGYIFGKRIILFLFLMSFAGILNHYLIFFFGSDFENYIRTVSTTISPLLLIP
Method in brief: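 Mouse whole blood run by the same protocol as the human whole blood LTB4 assay (compound 15 min at 37 °C, 100 µM final calcimycin 30 min, HTRF LTB4 read-out). Geometric mean (n ≥ 3) of duplicate 8-point curves.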

[2] = Mean residence time in cynomolgus monkey at 1 mg/kg, iv; type: ADME, organism-based, Macaca fascicularis; design: dose 1 mg/kg, route intravenous; conditions: in vivo
Method in brief: (§1)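 iv 1 mg/kg in 70 % PEG; po 10 mg/kg as suspension in 0.5 % methyl cellulose/0.015 % Tween. Blood sampled at 11 timepoints (0, 5, 15, 30 min, 1, 2, 4, 6, 8, 12, 24 h) per dose; mean of n = 3. Clearance expressed as percent of hepatic blood flow.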

[3] = biological target: T2, Leukotriene A-4 hydrolase (Homo sapiens) (UniProt P09960); experiment: Inhibition of LTA4 hydrolase (unknown origin) at 10 uM relative to control
T2 sequence (whole entry): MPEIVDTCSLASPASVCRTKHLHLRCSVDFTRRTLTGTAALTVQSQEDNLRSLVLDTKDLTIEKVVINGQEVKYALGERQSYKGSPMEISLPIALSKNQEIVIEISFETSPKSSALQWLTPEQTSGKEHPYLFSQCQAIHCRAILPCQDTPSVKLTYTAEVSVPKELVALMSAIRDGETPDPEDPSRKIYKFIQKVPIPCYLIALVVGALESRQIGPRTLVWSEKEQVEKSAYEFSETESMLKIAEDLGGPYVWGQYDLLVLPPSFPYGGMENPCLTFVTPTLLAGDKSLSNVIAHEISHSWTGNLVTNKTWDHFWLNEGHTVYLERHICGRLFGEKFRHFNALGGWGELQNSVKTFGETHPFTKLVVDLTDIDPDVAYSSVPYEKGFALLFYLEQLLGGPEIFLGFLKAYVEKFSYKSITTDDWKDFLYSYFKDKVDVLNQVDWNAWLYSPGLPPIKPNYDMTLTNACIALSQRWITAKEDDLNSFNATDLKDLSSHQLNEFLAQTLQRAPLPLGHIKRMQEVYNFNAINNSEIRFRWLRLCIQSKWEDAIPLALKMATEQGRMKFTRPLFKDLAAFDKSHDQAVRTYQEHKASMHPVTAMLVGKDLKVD

Mus musculus = experiment: In vivo inhibition of FLAP in C57BL/6 mouse assessed as LTB4 production in calcimycin-stimulated whole blood at 30 mg/kg, po after 2 hrs by ELISA (reference value: 100 +/- 13.3%); type: functional; design: scale not given: the % may be the effect or the level left
[4] = biological target: T3, Arachidonate 5-lipoxygenase-activating protein (Homo sapiens, UniProt P20292); experiment: Inhibition of FLAP in calcimycin-stimulated human whole blood assessed as inhibition of LTB4 synthesis preincubated for 15 mins followed by calcimycin stimulation measured after 30 mins
T3 sequence (P20292 whole entry): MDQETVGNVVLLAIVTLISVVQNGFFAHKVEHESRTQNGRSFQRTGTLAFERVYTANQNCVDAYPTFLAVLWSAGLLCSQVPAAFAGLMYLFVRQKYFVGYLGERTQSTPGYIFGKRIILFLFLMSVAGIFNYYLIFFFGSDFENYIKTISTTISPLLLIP
Method in brief: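 Heparinized human volunteer blood preincubated with compound 15 min at 37 °C, 5 % CO2; calcimycin 100 µM final, 30 min at 37 °C; spun 2000 rpm 5 min at 4 °C. Supernatant LTB4 measured by HTRF competition (LTB4-XL665 plus anti-LTB4 cryptate, 2 h room temperature). Geometric mean (n ≥ 3) of duplicate 10-point curves.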

[5] = Plasma concentration in C57BL/6 mouse at 1 mg/kg, po after 2 hrs; type: ADME, organism-based; design: dose 1 mg/kg, route oral
Canis familiaris = experiment: Clearance in dog at 1 mg/kg, iv and 10 mg/kg, po relative to hepatic blood flow; type: ADME, organism-based, Canis lupus familiaris, Liver; conditions: in vivo; method in brief: as §1
Cytochrome P450 3A4 [6] = biological target: T4, Cytochrome P450 3A4 (Homo sapiens, UniProt P08684); experiment: Time-dependent inhibition of CYP3A4 in human liver microsomes using midazolam as substrate up to 100 uM by LC/MS/MS analysis; type: ADME
Method in brief: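 Primary incubation: 0.1 mg/ml human liver microsomes, 100 mM phosphate pH 7.4, 1 mM NADPH, 37 °C, compound 0 to 100 µM (7 concentrations). Aliquots taken at 0, 1, 3, 5, 15, 30 min into secondary incubation with 15 µM midazolam and 1 mM NADPH, quenched after 8 min; 1'-hydroxymidazolam measured by LC/MS/MS against a d4 internal standard.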

[7] = Volume of distribution at steady state in dog at 1 mg/kg, iv and 10 mg/kg, po; type: ADME, organism-based, Canis lupus familiaris; conditions: in vivo, read-out: Vdss; method in brief: as §1
[8] = Aqueous equilibrium solubility of the compound in crystalline form in citric acid/disodium phosphate buffer at pH 6.8 after 24 hrs of rotation by HPLC analysis; type: physicochemical
Method in brief: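 Saturated solution of crystalline material in citric acid/disodium phosphate buffer pH 6.8 rotated 24 h; after centrifugation and filtration, dissolved concentration measured by HPLC.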

[9] = Plasma concentration in C57BL/6 mouse at 30 mg/kg, po after 2 hrs; type: ADME, organism-based; design: dose 30 mg/kg, route oral
[10] = Metabolic stability in human liver microsomes at 1 uM preincubated for 10 mins followed by NADPH addition measured over 60 mins by LC/MS analysis relative to hepatic blood flow; type: ADME; conditions: read-out: Stability
Method in brief: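 Human liver microsomes (1 mg/mL protein) with test compound at 1 µM, preincubated 10 min at 37 °C before adding NADPH. Remaining compound followed over a 0–60 min time course, as duplicate 8-timepoint curves. The slope of ln(% remaining) against time gives clearance, expressed as percent of hepatic blood flow.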

Cytochrome P450 3A4 [11] = biological target: T4, Cytochrome P450 3A4; experiment: Inhibition of CYP3A4 in human liver microsomes using midazolam as substrate preincubated for 10 mins followed by NADPH addition measured after 6 mins; type: ADME
Method in brief: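 Human liver microsomes (0.05 mg/mL protein) with cocktail substrates: 4 µM diclofenac (2C9), 3 µM dextromethorphan (2D6), 2.5 µM midazolam (3A4). Compound in 0.1 M potassium phosphate pH 7.4 preincubated 10 min at 37 °C; NADPH added, reaction 6 min at 37 °C.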

Rattus norvegicus = experiment: Clearance in rat at 1 mg/kg, iv and 10 mg/kg, po relative to hepatic blood flow; type: ADME, organism-based, Liver; conditions: in vivo; method in brief: as §1
Hepatocyte = experiment: Unbound clearance in human hepatocytes at 1 uM measured over 6 hrs by LC/MS analysis relative to hepatic blood flow; type: ADME, cell-based, Liver
Method in brief: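 Cryopreserved human hepatocytes (1 million cells/mL) with 1 µM compound at 37 °C for 6 h; compound remaining measured by LC/MS over a duplicate 6-timepoint (0 to 6 h) curve. Clearance derived from the ln(% remaining) vs time slope and corrected by the human plasma unbound fraction; expressed as percent of hepatic blood flow.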

[12] = Plasma concentration in C57BL/6 mouse at 3 mg/kg, po after 2 hrs; type: ADME, organism-based; design: dose 3 mg/kg, route oral

T4 sequence (P08684 whole entry): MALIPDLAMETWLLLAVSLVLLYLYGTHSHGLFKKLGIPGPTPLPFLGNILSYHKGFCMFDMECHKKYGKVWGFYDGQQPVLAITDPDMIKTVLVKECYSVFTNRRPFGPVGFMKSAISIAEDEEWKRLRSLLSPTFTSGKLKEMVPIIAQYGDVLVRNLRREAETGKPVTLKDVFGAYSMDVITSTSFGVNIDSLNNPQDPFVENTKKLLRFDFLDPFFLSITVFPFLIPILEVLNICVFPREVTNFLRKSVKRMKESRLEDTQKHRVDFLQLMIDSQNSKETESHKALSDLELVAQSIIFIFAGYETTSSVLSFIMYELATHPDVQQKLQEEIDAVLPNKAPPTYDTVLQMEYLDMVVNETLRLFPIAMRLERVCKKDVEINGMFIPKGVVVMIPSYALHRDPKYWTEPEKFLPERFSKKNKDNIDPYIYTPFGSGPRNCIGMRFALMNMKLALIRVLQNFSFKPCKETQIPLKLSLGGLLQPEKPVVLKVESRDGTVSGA

IC50 [1]: 4.8 µM
MRT [2]: 4.8 h
inhibition [3]: < 50%
IC50 [4]: 0.045 µM
concentration at 2 h [5]: 1.7 µM
CL (Canis familiaris): 2.8%
TDI (Cytochrome P450 3A4 [6]): Not Active
Vd [7]: 1.2 L/kg
solubility thermodynamic at 24 h [8]: 48 µg/mL (≈ 105 µM)
concentration at 2 h [9]: 20.7 µM
hepatic extraction ratio at 1 h, 1 µM [10]: 0.33
IC50 (Cytochrome P450 3A4 [11]): > 30 µM
CL (Rattus norvegicus): 7%
CL free (Hepatocyte): 8.7%
concentration at 2 h [12]: 3.7 µM
Compound: CN(C)C(=O)Cn1cc(-c2nc([C@@](C)(c3ccc(-c4cnc(N)nc4)cc3)C3CC3)no2)cn1 [BI 665915]
Activity (Mus musculus): 22.2%
